Where “and” joins values, the source holds several entries; their conditions need not be identical. Equal entries are not always repeated.
Columns and labels:
Type in all cases: in vivo, human
[1] = tested on: tumor epichaperome formations (epichaperome/HSP90); test: 124I-PU-H71 PET/CT tumor imaging in cancer patients
In short: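 Adults with solid malignancy or lymphoma received 201±12 MBq tracer IV over 1-2 min, no contrast, with SSKI thyroid blockade. PET-CT was done at 3-4 and 20-24 h post-injection, with 45-60 min emission and OSEM reconstruction (decay, attenuation, scatter corrected). The highest-SUV tumor per patient gave SUVpeak (mean voxel SUV in the 1-cm3 sphere of highest uptake, mass-normalized). Tumor:bloodpool and tumor:muscle ratios were compared at 4 vs 24 h by Wilcoxon signed-rank.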

[2] = Whole blood and plasma radioassay of tracer clearance
In short: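 Tracer was injected IV over 1-2 min and blood drawn through a separate peripheral line at 10, 20 and 30 min and 1-2 or 3-4 h, plus 20-24 h in a subset (n=7). Whole blood and/or plasma were radioassayed by well counter. α and β half-lives came from biexponential fits, summarized as geometric mean. Plasma exposure was expressed as %ID·g·h/mL from 10 min to 4 h.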

[3] = Plasma radioHPLC analysis of tracer metabolism; conditions: for Relative amount in plasma supernatant, GM: % of total activity of identified radioHPLC peaks
[4] = PET/CT tracer biodistribution in normal organs
In short: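 Patients received 201±12 MBq tracer IV, with SSKI taken ≥2 h before and daily for two weeks. PET-CT ran skull vertex to proximal thighs at 3-4 and 20-24 h post-injection, with CT for attenuation correction and anatomic localization. Mean SUV was measured in normal organs, including aortic blood pool, humerus, axial skeleton and brain, at 4 and 24 h (n=30).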

[5] = PET-derived urinary and biliary tracer excretion
In short: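 Serial PET, with bisacodyl 15 mg orally on three nights post-injection: at each time-point, 3D VOIs measured total activity in the urinary bladder and in the hepatobiliary tree plus bowel. Tracer lost by voiding or defecation was tracked from whole-FOV activity on decay-corrected serial scans, normalized to total activity on the initial scan immediately post-injection.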

[6] = Clinical safety monitoring incl. serum TSH; conditions: microdose tracer 201±12 MBq, <25 μg IV, n=30 patients
In short: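 Microdose tracer was given IV after seven drops SSKI orally ≥2 h pre-injection, repeated daily for two weeks. Serum TSH was measured <1 week pre-injection as baseline and again 6-12 months post-injection. Toxicity signs and symptoms were checked at each imaging time-point, and patients reported adverse symptoms over the following 30 days.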

[7] = 4 hours post-injection, across patient population
[8] = one table row per patient, PET 4 h post-injection
[9] = one table row per patient, PET 24 h post-injection
[10] = patients, IV bolus, geometric mean

Structure (SMILES): CC(C)NCCCn1c(Sc2cc3c(cc2I)OCO3)nc2c(N)ncnc21 [^124I-PU-H71]
- Tumor:bloodpool ratio of radiotracer concentrations, average/SD [1, 7]: 3.2± 3.0
- Tumor:bloodpool ratio of radiotracer concentrations, maximum [1, 7]: up to 14.4
- Tumor:bloodpool SUV ratio ([1]; 24 h, person, stage IV pancreatic cancer (Fig. 1)): 19.8
- Tumor:bloodpool ratio of radiotracer concentrations, average/SD ([1]; 24 hours post-injection, across patient population): 3.9 ± 4.4
- 24-hour tumor SUV average/SD ([1]; between patients): 0.9 ± 0.8
- 24-hour tumor SUV coefficient of variation ([1]; between patients): 88.9%
- 24-hour tumor SUV range ([1]; between patients): 0.1-3.8
- Patients in whom PU-H71-avid tumors were detected ([1]; n=26 evaluable patients, PET at 24 h): 58%
- T:B 4 h (tumor:blood pool SUVpeak ratio) [1, 8]: 1.8 and 3.1 and 14.4 and 6.1 and 1.5 and 1.2 and 2.2 and 2.7 and 0.9 and 5.0 and 2.5 and 4.2 and 1.6 and 1.3 and 2.9 and 2.1 and 9.6 and 1.7 and 3.6
- T:M 4 h (tumor:muscle SUV ratio) [1, 8]: 1.8 and 6.0 and 22.0 and 5.1 and 2.1 and 1.2 and 2.8 and 1.9 and 2.4 and 5.3 and 2.0 and 1.0 and 5.4 and 4.0 and 3.3 and 5.2 and 3.0 and 3.8 and 1.5 and 7.7 and 2.7 and 4.9
- Tumor SUV 4 h (SUVpeak) [1, 8]: 1.1 and 1.6 and 11.0 and 2.5 and 0.64 and 0.8 and 0.7 and 0.9 and 3.4 and 1.7 and 3.2 and 2.1 and 1.3 and 1.8 and 2.7 and 1.5 and 2.2 and 1.2
- T:B 24 h (tumor:blood pool SUVpeak ratio) [1, 9]: 1.0 and 5.6 and 13.1 and 1.7 and 4.0 and 0.6 and 3.0 and 1.2 and 3.2 and 0.9 and 5.1 and 2.4 and 19.8 and 0.7 and 1.8 and 1.3 and 3.6 and 5.9 and 2.3 and 7.8 and 4.8
- T:M 24 h (tumor:muscle SUV ratio) [1, 9]: 1.6 and 11.2 and 20.0 and 8.0 and 6.7 and 1.2 and 6.0 and 2.3 and 1.5 and 6.4 and 1.0 and 1.1 and 8.8 and 2.1 and 6.2 and 2.5 and 4.6 ^****** and 1.4 and 3.3 and 5.6 and 5.2 and 17.5 and 1.3 and 5.1
- Tumor SUV 24 h (SUVpeak) [1, 9]: 0.3 and 0.6 and 3.8 and 0.8 and 0.4 and 0.1 and 0.2 and 1.0 and 0.7 and 1.8 and 1.1 and 1.6 and 0.5 and 1.3 and 0.9 and 2.1 and 1.5
- Decrease of tumor SUV between 4 to 24 hours ([1]; overall): 1.0±1.4 SUV units
- Decrease of tumor SUV between 4 to 24 hours, range ([1]; overall): −25.0 to +87.5%
- Decrease of tumor SUV between 4 to 24 hours, mean ± SD ([1]; overall, p=0.00002): 50.7 ± 27.0%
- Increase of tumor:bloodpool SUV ratio between 3 and 24 h ([1]; person, stage IV pancreatic cancer (Fig. 1)): 371%
- Median increase in tumor:bloodpool SUV ratio from 4 to 24 hours ([1]; population): 4.8%
- Median increase in tumor:muscle SUV ratio from 4 to 24 hours ([1]; population): 20.9%
- Range of change in tumor:bloodpool SUV ratio from 4 to 24 hours ([1]; population): −72.1 to +371.4%
- Range of change in tumor:muscle SUV ratio from 4 to 24 hours ([1]; population): −63.2 to +257.1%
- Average increase in tumor:muscle SUV ratio from 4 to 24 hours ([1]; population, p=0.02): 52.0 ± 87.3%
- Average increase in tumor:bloodpool SUV ratio from 4 to 24 hours ([1]; population, p=0.9): 25.7 ± 99.9%
- Plasma AUC coefficient of variation ([2]; between patients): 36.6%
- Plasma radiotracer exposure ([2]; from 10 minutes to 4 hours post-injection): 1.7±0.6 % ID•g•h/mL
- Blood t1/2 α, GM [2, 10]: 7.9 min
- Blood t1/2 β, GM [2, 10]: 6.103 h
- Plasma t1/2 α, GM [2, 10]: 7.0 min
- Plasma t1/2 β, GM [2, 10]: 4.402 h
- Relative amount in plasma supernatant, GM ([3]; 10 min after tracer injection): 69.2%
- Relative amount in plasma supernatant, GM ([3]; 20 min after tracer injection): 51.7%
- Relative amount in plasma supernatant, GM ([3]; 30 min after tracer injection): 44.9%
- Relative amount in plasma supernatant, GM ([3]; 1h after tracer injection): 32.3%
- Relative amount in plasma supernatant, GM ([3]; 4h after tracer injection): 22.7%
- Time by which radiotracer became predominantly radiometabolites ([3]; plasma, p.i.): ≤ 1 h
- Brain uptake ([4]; PET): scant
- 24-hour bloodpool SUV ([4]; average/SD, 24 hours post-injection): 0.2 ±0.1
- Urinary excretion of tracer [5]: 29.5 ±10.9 %ID
- Hepatobiliary excretion of tracer ([5]; bisacodyl given): 45.4 ±15.8 %ID
- Adverse effects [6]: no adverse effects
- Adverse effects ([6]; listed as PUH71 tracer): No signs or symptoms of adverse effects

Reference: article PMC7541604 (Clinical cancer research : an official journal of the …, 2020)
